In publication PMC5088049 (Pharmacogenetics and genomics, 2016):

How the values were obtained:
Format in all cases: in vitro ADME
[1] = Kinetics of EXE reduction to 17β-DHE, pooled human liver cytosol
AKR1C3 [2] = target: T1, AKR1C3 (Homo sapiens, UniProt P42330); assay: Kinetics of EXE reduction to 17β-DHE, recombinant AKR1C3
AKR1C3 Glu77Gly = AKR1C3 Glu77Gly (Homo sapiens, UniProt P42330, E77G); assay: Kinetics of EXE reduction to 17β-DHE, recombinant AKR1C3 Glu77Gly; conditions: for VMAX: normalized to enzyme purity
AKR1C3 Lys104Asn = AKR1C3 Lys104Asn (Homo sapiens, UniProt P42330, K104N); assay: Kinetics of EXE reduction to 17β-DHE, recombinant AKR1C3 Lys104Asn
AKR1C4 [3] = target: T2, AKR1C4 (Homo sapiens, UniProt P17516); assay: Kinetics of EXE reduction to 17β-DHE, recombinant AKR1C4; conditions: wildtype AKR1C4; for VMAX: normalized to enzyme purity
T2 sequence (P17516 1-323): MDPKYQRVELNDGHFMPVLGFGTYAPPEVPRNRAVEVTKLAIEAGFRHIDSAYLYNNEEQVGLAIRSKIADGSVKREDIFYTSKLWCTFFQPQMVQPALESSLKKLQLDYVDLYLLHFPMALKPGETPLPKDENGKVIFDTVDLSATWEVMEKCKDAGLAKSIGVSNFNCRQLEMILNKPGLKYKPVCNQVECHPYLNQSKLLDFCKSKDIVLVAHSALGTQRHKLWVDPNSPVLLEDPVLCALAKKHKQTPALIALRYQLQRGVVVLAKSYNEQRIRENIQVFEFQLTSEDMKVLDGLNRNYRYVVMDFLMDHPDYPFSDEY

CBR1 = target: T3, CBR1 (Homo sapiens, UniProt P16152); assay: Kinetics of EXE reduction to 17β-DHE, recombinant CBR1; conditions: for CLINT: VMAX/KM
T3 sequence (P16152 1-277): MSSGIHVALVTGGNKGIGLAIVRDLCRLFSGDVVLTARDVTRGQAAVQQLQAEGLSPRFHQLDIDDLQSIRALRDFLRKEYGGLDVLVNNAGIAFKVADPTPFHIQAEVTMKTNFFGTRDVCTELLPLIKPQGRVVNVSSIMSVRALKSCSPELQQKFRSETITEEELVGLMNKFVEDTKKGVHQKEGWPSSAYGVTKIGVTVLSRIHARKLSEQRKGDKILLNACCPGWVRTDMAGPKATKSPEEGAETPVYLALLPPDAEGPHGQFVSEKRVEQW

[4] = Metabolite identification, overnight incubation with pooled human liver cytosol; conditions: 200 µM EXE, 18-h incubation, 7.5 µg pooled human liver cytosol, PBS pH 7.4, 37°C, NADPH regeneration system
AKR1C4 [5] = target: T2, AKR1C4; assay: Metabolite identification, overnight incubation with recombinant AKR1C4; conditions: 200 µM EXE, 18-h incubation, 1.5 µg recombinant AKR1C4
Method in brief: (§1)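 Wildtype enzyme was His-tagged, expressed in E. coli BL21 (IPTG induction), Ni-NTA purified and dialysed against PBS. It was stopped with ice-cold acetonitrile and centrifuged. UPLC/ESI+ full scan (m/z 100–450) was followed by targeted MS/MS transitions. Retention times were matched to synthetic 17α/17β-dihydro standards.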

AKR1C1 = AKR1C1 (Homo sapiens, UniProt Q04828); assay: Metabolite identification, overnight incubation with recombinant AKR1C1; conditions: 200 µM EXE, 18-h incubation, 1.5 µg recombinant AKR1C1
Method in brief: as §1

AKR1C2 = AKR1C2 (Homo sapiens, UniProt P52895); assay: Metabolite identification, overnight incubation with recombinant AKR1C2; conditions: 200 µM EXE, 18-h incubation, 1.5 µg recombinant AKR1C2
Method in brief: as §1

AKR1C3 [6] = target: T1, AKR1C3; assay: Metabolite identification, overnight incubation with recombinant AKR1C3; conditions: 200 µM EXE, 18-h incubation, 1.5 µg recombinant AKR1C3
Method in brief: as §1

T1 sequence (P42330 whole entry): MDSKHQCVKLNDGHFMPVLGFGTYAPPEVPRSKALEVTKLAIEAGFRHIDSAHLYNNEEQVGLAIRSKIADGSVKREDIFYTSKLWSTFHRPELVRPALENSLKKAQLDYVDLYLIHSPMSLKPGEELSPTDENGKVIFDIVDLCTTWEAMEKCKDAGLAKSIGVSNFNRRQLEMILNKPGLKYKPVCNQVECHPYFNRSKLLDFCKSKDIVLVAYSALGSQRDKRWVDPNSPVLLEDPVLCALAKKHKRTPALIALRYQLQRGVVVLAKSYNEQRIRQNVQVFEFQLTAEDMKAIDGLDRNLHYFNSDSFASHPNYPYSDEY
Chain of AKR1C3 Glu77Gly (P42330 whole entry E77G): as the sequence (P42330 whole entry) above, with E77G counted along it
Chain of AKR1C3 Lys104Asn (P42330 whole entry K104N): as the sequence (P42330 whole entry) above, with K104N counted along it
Chain of AKR1C1 (Q04828 whole entry): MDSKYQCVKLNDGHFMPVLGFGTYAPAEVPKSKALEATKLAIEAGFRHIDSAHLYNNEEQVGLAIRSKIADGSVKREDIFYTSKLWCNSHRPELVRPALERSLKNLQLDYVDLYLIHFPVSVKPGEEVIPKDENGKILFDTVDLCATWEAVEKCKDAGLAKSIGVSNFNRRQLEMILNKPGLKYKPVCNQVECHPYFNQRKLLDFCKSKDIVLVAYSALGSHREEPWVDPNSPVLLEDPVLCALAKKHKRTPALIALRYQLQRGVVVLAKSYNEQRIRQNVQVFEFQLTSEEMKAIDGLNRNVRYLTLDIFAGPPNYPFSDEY
Chain of AKR1C2 (P52895 whole entry): as the sequence (Q04828 whole entry) above, with T38V, R47H, L54V, C87S, V151M, R170H, Q172L counted along it

- Km at 90 min ([1]; human, pooled human liver cytosol, pH 7.4): 55.7 ± 1.9 µM
- VMAX of AKR1C3 relative to AKR1C4 (AKR1C3 [2]; higher than AKR1C4): 36 fold
- Km (AKR1C3 [2]; wildtype AKR1C3, 17β-DHE formation): 12.3 ± 1.1 µM
- CLINT (AKR1C3 [2]; wildtype AKR1C3, VMAX/KM): 6.8 nL/min/mg
- VMAX (AKR1C3 [2]; wildtype AKR1C3, normalized to enzyme purity): 83.3 ± 15.4 picomoles·min^−1·mg^−1
- Km (AKR1C3 Glu77Gly; AKR1C3 Glu77Gly (rs11551177), 17β-DHE formation): 13.9 ± 2.2 µM
- CLINT (AKR1C3 Glu77Gly; AKR1C3 Glu77Gly, VMAX/KM): 0.14 nL/min/mg
- VMAX (AKR1C3 Glu77Gly; AKR1C3 Glu77Gly): 1.9 ± 0.2 picomoles·min^−1·mg^−1
- VMAX (AKR1C3 Glu77Gly; AKR1C3 Glu77Gly, listed as EXE): 1.9 ± 0.2 picomoles·min^−1·mg^−1
- Km (AKR1C3 Lys104Asn; AKR1C3 Lys104Asn (rs12387), 17β-DHE formation): 16.8 ± 1 µM
- CLINT (AKR1C3 Lys104Asn; AKR1C3 Lys104Asn, VMAX/KM): 0.38 nL/min/mg
- VMAX (AKR1C3 Lys104Asn; AKR1C3 Lys104Asn, normalized to enzyme purity): 6.4 ± 0.3 picomoles·min^−1·mg^−1
- Km (AKR1C4 [3]; 17β-DHE formation): 9.7 ± 1.9 µM
- CLINT (AKR1C4 [3]; VMAX/KM): 0.24 nL/min/mg
- VMAX (AKR1C4 [3]): 2.3 ± 0.6 picomoles·min^−1·mg^−1
- VMAX (AKR1C4 [3]; listed as EXE): 2.3 ± 0.6 picomoles·min^−1·mg^−1
- rate of EXE reduction by CBR1 relative to AKR1C2 (CBR1; VMAX, faster than AKR1C2): about 11 fold
- rate of 17β-DHE formation by CBR1 relative to recombinant AKR1C enzymes (CBR1; more rapid than recombinant AKR1C enzymes): 11 to 403 fold
- CLINT (CBR1; wildtype CBR1): 3.50 nL/min/mg
- CLINT (CBR1; wildtype CBR1, listed as EXE): 3.5 nL/min/mg
- VMAX (CBR1; wildtype CBR1, normalized to enzyme purity): 928 ± 244 picomoles·min^−1·mg^−1
- metabolites formed (AKR1C4 [5]): both stereoisomers of DHE
- metabolites formed (AKR1C1): only 17β-DHE formation
- metabolites formed (AKR1C2): only 17β-DHE formation
- metabolites formed (AKR1C3 [6]): only 17β-DHE formation
SMILES: C=C1C[C@@H]2[C@H](CC[C@]3(C)C(=O)CC[C@@H]23)[C@@]2(C)C=CC(=O)C=C12 [exemestane, 6-methylenandrosa-1,4-diene-3-17-dione]
- maximum rate of 17β-DHE formation (VMAX) ([1]; 5 µg pooled HLC, 90-min incubation, EXE 0.5–400 µM): 21 ± 4.8 pmol/min/mg
- metabolite formed [4]: 17β-DHE although a lesser amount of 17α-DHE was detected as well
